Laboratory results reported in ChEMBL document CHEMBL1126663, “Purine 2'-deoxy-2'-fluororibosides as antiinfluenza virus agents” (J Med Chem, 1993).

What was measured:
[1] = test system: Influenza A virus; experiment: Antiviral activity against Influenza virus (A/Sweden/3/50/ (H1N1)) in dog kidney (MDCK) cells expressed.; type: functional, organism-based
In short: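 Plaque reduction assay. Confluent MDCK monolayers were infected with 50-150 PFU in the presence of compound, then overlaid with nutrient agarose containing 0.1 µg/mL trypsin, 100 µg/mL DEAE-dextran and compound. After 3-4 days at 36 °C, cells were formalin-fixed and methyl violet-stained, and plaques were counted as % of the untreated infected control, in triplicate. IC50 came from mean-versus-log concentration curves.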

[2] = Cytotoxicity in uninfected dog kidney (MDCK) cells.; type: cell-based; conditions: Canis lupus familiaris
In short: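 Dividing MDCK cells seeded at 2 × 10^4 cells/well in 24-well plates; compound added to growth medium at various concentrations. Cell growth compared with untreated controls over 4 days incubation (3-4 cell doublings).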

Which IC50 [1] does the source give for `OC[C@H]1O[C@@H](n2cnc3c(O)ncnc32)[C@H](F)[C@@H]1O` here?
Its IC50 is over 100 µM.

What about the IC50 [2] of the same compound?
The IC50 was over 500 µM.

Which results are given for `CCOc1ncnc2c1ncn2[C@@H]1O[C@H](CO)[C@@H](O)[C@H]1F`?
IC50 [1]: > 100 µM; IC50 [2]: > 500 µM

Which results are given for `Nc1nc(I)c2ncn([C@@H]3O[C@H](CO)[C@@H](O)[C@H]3F)c2n1`?
IC50 [1]: 23 µM; IC50 [2]: 300 µM

For `Nc1nc(Cl)c2ncn([C@@H]3O[C@H](CO)[C@@H](O)[C@H]3F)c2n1`, which IC50 [1] is on record?
Its IC50 is 17 µM.

What about the IC50 [2] of the same compound?
The IC50 was over 500 µM.

For `COc1ncnc2c1ncn2[C@@H]1O[C@H](CO)[C@@H](O)[C@H]1F`, which IC50 [1] is on record?
Its IC50 is over 100 µM.

And the IC50 [2]?
Its IC50 is over 500 µM.

With `CCCOc1nc(N)nc2c1ncn2[C@@H]1O[C@H](CO)[C@@H](O)[C@H]1F` as the compound, how does the IC50 [1] read?
Its IC50 is 36 µM.

What about the IC50 [2] of the same compound?
The IC50 was over 500 µM.

Which IC50 [1] does the source give for `Cc1nc(N)c2ncn([C@@H]3O[C@H](CO)[C@@H](O)[C@H]3F)c2n1` here?
The IC50 was over 100 µM.

What about the IC50 [2] of the same compound?
Its IC50 is over 500 µM.

What does the source list for `OC[C@H]1O[C@@H](n2cnc3c(NC4CC4)ncnc32)[C@H](F)[C@@H]1O`?
IC50 [1]: > 100 µM; IC50 [2]: > 500 µM

For `Cc1nc(N)nc2c1ncn2[C@@H]1O[C@H](CO)[C@@H](O)[C@H]1F`, which IC50 [1] is on record?
The IC50 was over 100 µM.

What about the IC50 [2] of the same compound?
Its IC50 is over 500 µM.

What does the source list for `Nc1nc(F)nc2c1ncn2[C@@H]1O[C@H](CO)[C@@H](O)[C@H]1F`?
IC50 [1]: > 100 µM; IC50 [2]: 120 µM

What does the source list for `COc1nc(N)c2ncn([C@@H]3O[C@H](CO)[C@@H](O)[C@H]3F)c2n1`?
IC50 [1]: > 100 µM; IC50 [2]: > 500 µM

Which IC50 [1] does the source give for `Nc1ncc2ncn([C@@H]3O[C@H](CO)[C@@H](O)[C@H]3F)c2n1` here?
Its IC50 is over 100 µM.

What about the IC50 [2] of the same compound?
Its IC50 is over 500 µM.

For `COc1nc(N)nc2c1ncn2[C@@H]1O[C@H](CO)[C@@H](O)[C@H]1F`, which IC50 [1] is on record?
Its IC50 is 16 µM.

What about the IC50 [2] of the same compound?
Its IC50 is over 500 µM.

With `Nc1nc(NC2CC2)c2ncn([C@@H]3O[C@H](CO)[C@@H](O)[C@H]3F)c2n1` as the compound, how does the IC50 [1] read?
Its IC50 is 72 µM.

What about the IC50 [2] of the same compound?
The IC50 was over 500 µM.

What does the source list for `Nc1nc(N)c2ncn([C@@H]3O[C@H](CO)[C@@H](O)[C@H]3F)c2n1`?
IC50 [1]: 15 µM; IC50 [2]: > 500 µM

Which IC50 [1] does the source give for `Nc1ncnc2c1ncn2[C@@H]1O[C@H](CO)[C@@H](O)[C@H]1F` [2'-BETA-FLUORO-2',3'-DEOXYADENOSINE] here?
The IC50 was 52 µM.

And the IC50 [2]?
Its IC50 is 320 µM.

Which IC50 [1] does the source give for `CCOc1nc(N)nc2c1ncn2[C@@H]1O[C@H](CO)[C@@H](O)[C@H]1F` here?
The IC50 was 29 µM.

And the IC50 [2]?
The IC50 was over 500 µM.

For `CSc1nc(N)nc2c1ncn2[C@@H]1O[C@H](CO)[C@@H](O)[C@H]1F`, which IC50 [1] is on record?
Its IC50 is over 100 µM.

And the IC50 [2]?
Its IC50 is over 500 µM.

Which IC50 [1] does the source give for `CSc1ncnc2c1ncn2[C@@H]1O[C@H](CO)[C@@H](O)[C@H]1F` here?
The IC50 was over 100 µM.

What about the IC50 [2] of the same compound?
The IC50 was over 500 µM.
